High-throughput results from PubChem.
TRPC6 inhibitor = mouse TRPC6 channel inhibitors, primary screen, cell-based, HEK293, membrane potential dye. ACh-evoked depolarization; stronger effect = lower value. 1.1% of 310,000 active. Short transient receptor potential channel 6 (Mus musculus), Q61143. B-score at 10 µM;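 active means B-score under library mean minus 3 SD, initial fluorescence not abnormally high, positive integrated signal ratio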;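 further: B-score derived from integrated fluorescence ratio over the kinetic read; more negative B-score means stronger inhibition of depolarization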
TRPC6 activator = mouse TRPC6 channel activators, primary screen, cell-based, HEK293, membrane potential dye; HEK293-TRPC6 membrane potential dye fluorescence; stronger effect = higher value; B-score at 10 µM; 0.13% of 310,000 active;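 active means B-score of the integrated fluorescence ratio above library mean plus 3 SD, and starting fluorescence ratio within library mean plus 5 SD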;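 further: higher score means more depolarization so channel activation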
TRPC4 PAM = positive allosteric modulators of TRPC4, primary screen, cell-based, mouse TRPC4beta, HEK293 mu-opioid, Fluo-4 calcium; Short transient receptor potential channel 4 (Mus musculus), Q9QUQ5; DAMGO EC20, Fluo-4 Ca2+ flux; stronger effect = higher value; B-score at 10 µM; 0.42% of 310,000 active; AID 2227, 2009;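 active means B-score of calcium response area above 5 SD of library B-scores, with initial fluorescence ratio within 5 SD of library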
TRPC4 block = inhibitors of mouse TRPC4 channel, primary screen, Fluo4 calcium, HEK293 TRPC4beta/mu-opioid cells. Short transient receptor potential channel 4 (Mus musculus), Q9QUQ5. DAMGO-evoked Fluo4 calcium flux; stronger effect = lower value. B-score at 10 µM. 0.39% of 300,000 active. AID 2247, 2010;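 active means B-score over 3 SD under the library average, no early fluorescence shift, positive overall ratio signal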
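Test system – stable TRPC4beta/mu-opioid receptor HEK293 cells · Probe or stimulus – DAMGO, a submaximal dose followed by a maximal one · Dosing – one concentration per compound · Signal – Fluo4 calcium fluorescence by kinetic imaging, 5 s 1 Hz baseline · Evaluation – per-well B score of integrated baseline-normalized Fluo4 ratio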
TRPC4 agonist = activators of mouse TRPC4 channel, primary screen, Fluo4 calcium, HEK293 TRPC4beta/mu-opioid cells. Fluo4 calcium fluorescence; stronger effect = higher value. B-score at 10 µM. 0.49% of 310,000 active;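 active means B-score above 5 SD of library B-scores, and initial fluorescence ratio not above library mean plus 5 SD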;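 further: positive B-score marks a calcium rise read as TRPC4 activation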
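Assay system: HEK293 stable line with TRPC4beta plus mu-opioid receptor. Times: dye 45 min RT, read 110 s. Measured by: kinetic Fluo4 calcium fluorescence. Measure: B score of integrated ratio. Controls: assay buffer as low control, maximal DAMGO as high control.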
TRPC4 spec 2 = mouse TRPC4 off-target activity of TRPC6 inhibitors, second screen. HEK293 TRPC4/MOR, membrane potential dye fluorescence; channel activated by saturating DAMGO dose. AID 2776. 42% of 920 active. shares compounds with TRPC6 inhibitor. inhibition, % at 10 µM;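 active means compounds whose fluorescence signal differed from control wells by over 3 SD, either direction, in both duplicate plates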
TRPC4 spec = mouse TRPC4 modulation by TRPC6 hits, confirmation, selectivity assay for TRPC6 inhibitor project, cell-based, HEK293 TRPC4/mu-opioid, membrane potential dye. shares compounds with TRPC6 inhibitor. membrane potential fluorescence. activity change, negative = inhibition, % at 10 µM. 61% of 920 active. AID 2777, 2010;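 active means rise or fall in signal beyond 3 SD of buffer-only wells in both replicate plates, either sign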;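 further: integrated kinetic ratio of fluorescence range over baseline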
HEK293 MPD ctr 2-1 = nonspecific membrane potential effects, parental HEK293, confirmation, counter-screen for TRPC6 inhibitor project, cell-based, second counter screen. shares compounds with TRPC6 inhibitor. 31% of 920 active. signal change vs control, % at 10 µM. parental HEK293 membrane potential dye fluorescence; maximal acetylcholine challenge after compound addition;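 active means membrane potential signal moving either way by over 3 SD of the maximum-effect control, in both duplicate plates, meaning non-specific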
HEK293 MPD ctr-1 = membrane potential modulation in parental HEK293, confirmation, counter-screen for TRPC6 inhibitor project, cell-based | shares compounds with TRPC6 inhibitor | parental HEK293 membrane potential dye fluorescence | membrane potential signal change, % at 10 µM | 60% of 920 active | AID 2780, 2010;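 active means membrane potential signal shifting up or down by more than 3 SD of buffer-only wells, on both duplicate plates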
HEK293 MPD ctr-2 = parental HEK293 membrane potential modulation, confirmation, counter-screen for TRPC6 modulator project, cell-based; shares compounds with TRPC6 inhibitor; AID 488924, 2010; membrane potential dye fluorescence; 51% of 2,400 active; membrane potential signal change, % at 10 µM;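 active means membrane potential signal moves up or down beyond 5 SD from buffer-only wells, on both duplicate plates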
HEK293 MPD ctr 2-2 = parental HEK293 nonspecific activity of TRPC6 modulators, second screen; shares compounds with TRPC6 inhibitor; membrane potential dye fluorescence; after compound, maximal acetylcholine stimulation; inhibition, % at 10 µM; 14% of 2,400 active; AID 488926;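 active means membrane potential signal drops by more than 5 SD from the mean control signal, in both duplicate plates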
TRPC4/MOR mod = TRPC4 modulation by TRPC6 hit compounds, confirmation, selectivity assay for TRPC6 modulator project, cell-based, HEK293 TRPC4/mu-opioid, membrane potential dye, mouse | membrane potential fluorescence | 69% of 2,400 active | shares compounds with TRPC6 inhibitor | percent change from control (negative = decrease, positive = increase), % at 10 µM;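 active means membrane potential signal moved up or down beyond 5 SD of buffer control wells, in both duplicate plates, actives on both sides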
TRPC4 ctr inh 2 = second check of whether TRPC6 modulators also affect mouse TRPC4; AID 488928; 55% of 2,400 active; inhibition, % at 10 µM; HEK293 TRPC4/mu-opioid, membrane potential dye fluorescence; stimulated with maximal-effect DAMGO; shares compounds with TRPC6 inhibitor;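 active means drop in membrane potential signal beyond 5 SD of the control wells in both duplicate plates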;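 further: TRPC4 counter screen for TRPC6 hits run under conditions tuned for TRPC6 not TRPC4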
TRPC6 block conf = mouse TRPC6 channel inhibitors, confirmation, HEK293 cells, membrane potential dye, duplicate. shares compounds with TRPC6 inhibitor. ACh-evoked depolarization. inhibition, % at 10 µM. 43% of 3,300 active;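 active means fluorescence ratio falls more than 5 SD below the full-stimulation control mean, in both duplicate runs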;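 further: integrated fluorescence ratio of peak minus minimum over baseline after agonist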
TRPC6 act confirm = mouse TRPC6 channel activators, confirmation, HEK293 cells, membrane potential dye, duplicate. activation, % at 10 µM. shares compounds with TRPC6 inhibitor. 11% of 2,800 active. HEK293-TRPC6 membrane potential dye fluorescence, FDSS. AID 488961, 2010;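 active means ratio signal rise beyond 5 SD above unstimulated control wells' mean, seen in both duplicate runs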
Each line names hits and unclear results; the compound was inactive in the other large screens (follow-up assays come after a bar, where shown). Shown are actives, neighbours in structure and some others; about 2.3% of the full set was active somewhere.

Cc1ccc(-c2cn(-c3ccc(OC(F)F)cc3)c3[n+]2CCCCC3)cc1	none
CCC1=[N+](C)c2cccc3cccc(c23)N1C	TRPC6 inhibitor -6 | HEK293 MPD ctr-2 -344% | HEK293 MPD ctr 2-2 inactive | TRPC4/MOR mod -52% | TRPC4 ctr inh 2 47% | TRPC6 block conf 42% | TRPC6 act confirm inactive
CC(Nc1cc(C)cc(C)c1)=[N+](C)CCNS(=O)(=O)c1ccc(Cl)cc1	none
O=C(Cn1c(-c2ccccc2)c[n+]2ccsc12)c1ccc([N+](=O)[O-])cc1	TRPC6 inhibitor -5.33, TRPC4 block -7, TRPC4 agonist 50 | HEK293 MPD ctr-2 -198.0% | HEK293 MPD ctr 2-2 inactive | TRPC4/MOR mod 35.0% | TRPC4 ctr inh 2 90.5% | TRPC6 block conf inactive | TRPC6 act confirm inactive
CCN(CC)c1ccc(S(=O)(=O)N2CCOCC2)cc1NC(=O)COC(=O)c1cccnc1SC	none
CCCNC(=O)c1ccccc1NC(=O)c1ccc(CSc2ccccc2)cc1	none
Cc1ccc(NC(=S)NCCN(C2CCCCC2)C2CCCC2)cc1C	TRPC6 inhibitor -5.25 | HEK293 MPD ctr-2 110.5% | HEK293 MPD ctr 2-2 inactive | TRPC4/MOR mod 16.0% | TRPC4 ctr inh 2 65.5% | TRPC6 block conf inactive
C=CCn1c(=N)c(C(=O)NCCCOC)cc2c(=O)n3cccc(C)c3nc21	TRPC6 inhibitor -5.23 | HEK293 MPD ctr-2 225.5% | HEK293 MPD ctr 2-2 83.0% | TRPC4/MOR mod 39.5% | TRPC4 ctr inh 2 inactive | TRPC6 block conf inactive
Cc1c(C)[n+](=O)c2c(n1[O-])CCCCC2	TRPC6 inhibitor -7.7 | TRPC4 spec 2 inactive | TRPC4 spec inactive | HEK293 MPD ctr 2-1 inactive | HEK293 MPD ctr-1 inactive | TRPC6 block conf inactive | TRPC6 act confirm inactive
CN(C)CC/C=C1/c2ccccc2Sc2ccc(Cl)cc21	TRPC6 inhibitor -5.34 | HEK293 MPD ctr-2 inactive | HEK293 MPD ctr 2-2 inactive | TRPC4/MOR mod 9.0% | TRPC4 ctr inh 2 53.5% | TRPC6 block conf 48.0% | TRPC6 act confirm inactive
CN1CCC(=C2c3ccccc3C=Cc3ccccc32)CC1	TRPC6 inhibitor -5.55 | HEK293 MPD ctr-2 150.5% | HEK293 MPD ctr 2-2 76.5% | TRPC4/MOR mod 23.0% | TRPC4 ctr inh 2 54.5% | TRPC6 block conf 75.0%
Cc1ccc(Cn2c(C(C)Nc3nc(C)cs3)nc3cc(Cl)c(Cl)cc32)cc1 (stereo not given)	none
Cn1c(=O)c2c(O)c(C=Nc3ccc(F)cc3)c(=O)n(C)c2n(C)c1=O	TRPC6 inhibitor -6.58 | HEK293 MPD ctr-2 -91.5% | HEK293 MPD ctr 2-2 inactive | TRPC4/MOR mod -14.5% | TRPC4 ctr inh 2 inactive | TRPC6 block conf inactive | TRPC6 act confirm inactive
COc1ccc(S(=O)(=O)N2CCCCCC2)cc1NC(=O)Cc1ccccc1	TRPC6 inhibitor -8.9 | HEK293 MPD ctr-2 inactive | HEK293 MPD ctr 2-2 inactive | TRPC4/MOR mod inactive | TRPC4 ctr inh 2 inactive | TRPC6 block conf inactive | TRPC6 act confirm inactive
COc1ccccc1N1CCN(C2CCCN(Cc3ccc(Cl)cc3)C2)CC1 (stereo not given)	none
CC(CCc1ccccc1)NC(=O)N1CCOCC1 (stereo not given)	none
CS(=O)(=O)N(CC(=O)N1CCN(c2ccccc2)CC1)Cc1ccc(Cl)cc1	TRPC6 inhibitor -5.63 | HEK293 MPD ctr-2 inactive | HEK293 MPD ctr 2-2 inactive | TRPC4/MOR mod 13.0% | TRPC4 ctr inh 2 inactive | TRPC6 block conf inactive | TRPC6 act confirm inactive
CC(Nc1ccc(Cl)cc1)c1cc(Cl)ccc1O (stereo not given)	none
CCOC(=O)c1[nH]c2ccc(F)cc2c1NC(=O)CN1CCN(C/C=C/c2ccccc2)CC1	TRPC6 inhibitor -11.8 | TRPC4 spec 2 40.0% | TRPC4 spec -20.9% | HEK293 MPD ctr 2-1 inactive | HEK293 MPD ctr-1 -246.5% | TRPC6 block conf 87.9% | TRPC6 act confirm inactive
CCN(CCNC(=O)C1CCN(S(=O)(=O)c2cccc3nsnc23)CC1)c1ccccc1	none
